From article PMC6839502 (Journal of Alzheimer's Disease, 2019)
Several values for one entry are separate records, joined by “and”; a condition that tells them apart may be missing. Equal values may be shown once.

Legend:
CSF Aβ fragments = assay: CSF Aβ fragments, sAβPPα and sAβPPβ after multiple doses; assay type: in vivo, human; details: healthy adults
Method in brief: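 Healthy adults (18–55 y), randomized double-blind placebo-controlled, oral QD for 14 days, fasted on Days 1, 7, and 14. Lumbar-puncture CSF was taken on Day –3 (B8271004) or Day 0 (B8271001) and on Day 15, 24 h post last dose. Total Aβ was measured by DELFIA (LLOQ 391.0 pg/mL). Ln change from baseline was analysed by ANCOVA with treatment as a fixed effect and ln baseline as covariate, then converted to percent change versus pooled placebo with 2-sided 80% CI.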

CSF Aβ1–40 and Aβ1–42 = assay: Population PK/PD model of CSF Aβ1–40 and Aβ1–42; design: species or system human; details: in approximately 50% of subjects, simulated
Method in brief: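 Population PK/PD model built on pooled data from both studies: CSF Aβ at baseline plus one steady-state trough value. Indirect-response model in which plasma drug concentration lowers the Aβ production rate. Population PK parameters were fixed. CSF turnover rates were fixed at 0.084/h (Aβ1–40) and 0.12/h (Aβ1–42), taken from a separate serial-CSF study.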

BACE1 over BACE 2 = details: fluorescence polarization (FP) assay; cited from earlier work

Structure (SMILES): C[C@H]1C[C@H]2CSC(N)=N[C@@]2(c2nc(NC(=O)c3ccc(OC(F)F)cn3)cs2)CO1 [PF-06751979]
- CSF Aβ1–38 percent change from baseline to Day 15 (2-sided 80% CI) (CSF Aβ fragments; 50 mg QD 14 days, B8271001): –58.4 (–61.34, –55.28) %
- CSF Aβ1–40 percent change from baseline to Day 15 (2-sided 80% CI) (CSF Aβ fragments; 50 mg QD 14 days, B8271001): –70.2 (–74.20, –65.52) %
- CSF Aβ1–40 placebo-adjusted percent change from baseline to Day 15 (2-sided 80% CI) (CSF Aβ fragments; 50 mg QD 14 days, B8271001): –68.1 (–75.87, –57.86) %
- CSF Aβ1–42 percent change from baseline to Day 15 (2-sided 80% CI) (CSF Aβ fragments; 50 mg QD 14 days, B8271001): –71.9 (–74.97, –68.57) %
- CSF Aβ total percent change from baseline to Day 15 (2-sided 80% CI) (CSF Aβ fragments; 50 mg QD 14 days, B8271001): –64.0 (–66.62, –61.25) %
- CSF Aβx-38 percent change from baseline to Day 15 (2-sided 80% CI) (CSF Aβ fragments; 50 mg QD 14 days, B8271001): –60.2 (–63.42, –56.67) %
- CSF Aβx-40 percent change from baseline to Day 15 (2-sided 80% CI) (CSF Aβ fragments; 50 mg QD 14 days, B8271001): –60.4 (–63.71, –56.76) %
- CSF Aβx-42 percent change from baseline to Day 15 (2-sided 80% CI) (CSF Aβ fragments; 50 mg QD 14 days, B8271001): –64.3 (–67.21, –61.11) %
- CSF sAβPPα percent change from baseline to Day 15 (2-sided 80% CI) (CSF Aβ fragments; 50 mg QD 14 days, B8271001): 48.4 (38.56, 58.98) %
- CSF sAβPPβ percent change from baseline to Day 15 (2-sided 80% CI) (CSF Aβ fragments; 50 mg QD 14 days, B8271001): –70.6 (–72.23, –68.93) %
- CSF Aβ1–38 percent change from baseline to Day 15 (2-sided 80% CI) (CSF Aβ fragments; 125 mg QD 14 days, B8271004): –80.3 (–81.51, –79.06) %
- CSF Aβ1–40 percent change from baseline to Day 15 (2-sided 80% CI) (CSF Aβ fragments; 125 mg QD 14 days, B8271004): –85.5 (–86.45, –84.38) %
- CSF Aβ1–40 placebo-adjusted percent change from baseline to Day 15 (2-sided 80% CI) (CSF Aβ fragments; 125 mg QD 14 days, B8271004): –83.8 (–85.65, –81.78) %
- CSF Aβ1–42 percent change from baseline to Day 15 (2-sided 80% CI) (CSF Aβ fragments; 125 mg QD 14 days, B8271004): –86.4 (–87.40, –85.28) %
- CSF Aβ total percent change from baseline to Day 15 (2-sided 80% CI) (CSF Aβ fragments; 125 mg QD 14 days, B8271004): –80.1 (–81.01, –79.18) %
- CSF Aβx-38 percent change from baseline to Day 15 (2-sided 80% CI) (CSF Aβ fragments; 125 mg QD 14 days, B8271004): –82.0 (–83.18, –80.74) %
- CSF Aβx-40 percent change from baseline to Day 15 (2-sided 80% CI) (CSF Aβ fragments; 125 mg QD 14 days, B8271004): –81.0 (–82.16, –79.76) %
- CSF Aβx-42 percent change from baseline to Day 15 (2-sided 80% CI) (CSF Aβ fragments; 125 mg QD 14 days, B8271004): –81.9 (–82.76, –80.91) %
- CSF sAβPPα percent change from baseline to Day 15 (2-sided 80% CI) (CSF Aβ fragments; 125 mg QD 14 days, B8271004): 58.7 (48.89, 69.05) %
- CSF sAβPPβ percent change from baseline to Day 15 (2-sided 80% CI) (CSF Aβ fragments; 125 mg QD 14 days, B8271004): –81.3 (–82.21, –80.27) %
- CSF Aβ1–38 percent change from baseline to Day 15 (2-sided 80% CI) (CSF Aβ fragments; 275 mg QD 14 days, B8271004): –87.9 (–88.82, –86.98) %
- CSF Aβ1–40 percent change from baseline to Day 15 (2-sided 80% CI) (CSF Aβ fragments; 275 mg QD 14 days, B8271004): –92.9 (–93.54, –92.25) %
- CSF Aβ1–40 placebo-adjusted percent change from baseline to Day 15 (2-sided 80% CI) (CSF Aβ fragments; 275 mg QD 14 days, B8271004): –92.1 (–93.15, –90.98) %
- CSF Aβ1–42 percent change from baseline to Day 15 (2-sided 80% CI) (CSF Aβ fragments; 275 mg QD 14 days, B8271004): –93.6 (–94.22, –92.93) %
- CSF Aβ total percent change from baseline to Day 15 (2-sided 80% CI) (CSF Aβ fragments; 275 mg QD 14 days, B8271004): –86.5 (–87.26, –85.74) %
- CSF Aβx-38 percent change from baseline to Day 15 (2-sided 80% CI) (CSF Aβ fragments; 275 mg QD 14 days, B8271004): –90.1 (–90.91, –89.23) %
- CSF Aβx-40 percent change from baseline to Day 15 (2-sided 80% CI) (CSF Aβ fragments; 275 mg QD 14 days, B8271004): –87.6 (–88.55, –86.62) %
- CSF Aβx-42 percent change from baseline to Day 15 (2-sided 80% CI) (CSF Aβ fragments; 275 mg QD 14 days, B8271004): –86.6 (–87.43, –85.76) %
- CSF sAβPPα percent change from baseline to Day 15 (2-sided 80% CI) (CSF Aβ fragments; 275 mg QD 14 days, B8271004): 81.7 (67.79, 96.85) %
- CSF sAβPPβ percent change from baseline to Day 15 (2-sided 80% CI) (CSF Aβ fragments; 275 mg QD 14 days, B8271004): –84.3 (–85.28, –83.26) %
- Maximum observed (placebo-adjusted) reduction in CSF Aβ1–42 (CSF Aβ fragments; 275 mg QD, 24 h after Day 14 dose): ~93% and 92.9%
- Predicted average reduction of CSF Aβ1–40 and Aβ1–42 at steady state (CSF Aβ1–40 and Aβ1–42; 30 mg QD): approximately 60%
- Predicted average reduction of CSF Aβ1–40 and Aβ1–42 at steady state (CSF Aβ1–40 and Aβ1–42; 75 mg QD): ~80%
- Predicted average reduction of CSF Aβ1–40 and Aβ1–42 at steady state (CSF Aβ1–40 and Aβ1–42; 110 mg QD): ~85%
- Selectivity for BACE1 over BACE2 (BACE1 over BACE 2): 6.4 fold
